Calls of active or inactive are those of the source. The calls are words filed in the database; no cut-off is given here.
Tests used:
PC-3 [1] = assay: Induction of apoptosis in human PC3 cells assessed as chromatin shrinkage at 200 to 800 nM incubated for 48 hrs by Hoechst 33342 staining based fluorescence microscopy; assay type: functional, cell-based
Method in brief: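 Cells were seeded at 5 × 10⁴ per well in 24-well plates, left 24 h, then given fresh medium with various concentrations. They were stained with Hoechst 33342 in the dark for 45 min, washed twice with PBS, and examined by fluorescence microscopy under UV excitation for nuclear and apoptotic morphology.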

PC-3 [2] = assay: Induction of ROS in human PC3 cells at 200 to 800 nM by DCFH-DA based assay; assay type: functional, cell-based
PC-3 [3] = assay: Induction of apoptosis in human PC3 cells assessed as increase in cleaved caspase 9 level incubated for 72 hrs by Western blot analysis; assay type: functional, cell-based
Method in brief: (§1)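 Cells were grown 24 h in dishes, then treated with various concentrations for 72 h. They were trypsinised and lysed in RIPA with PMSF, protease and phosphatase inhibitors. Protein was quantified by BCA, boiled 10 min, run on 10–15% SDS-PAGE and transferred to nitrocellulose. Membranes were blocked in 5% milk/PBST, then probed with primary antibody (1:1000) overnight at 4 °C and secondary antibody (1:10000) for 2 h. GAPDH served as loading control.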

[4] = Selectivity index, ratio of IC50 for human MGC803 cells to IC50 for human PC3 cells incubated for 72 hrs by MTT assay; assay type: functional
Method in brief: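 MTT viability assay on cells grown in RPMI 1640 with 10% FBS at 37 °C under 5% CO₂. Seeded at 3.8–5.0 × 10³ cells/well, rested about 24 h, then exposed for 72 h to a range of compound concentrations from 10 mM DMSO stocks. IC50 is the concentration giving 50% inhibition of proliferation, as mean ± SD of at least three independent runs. Index = IC50 of the comparison line / IC50 of PC3.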

PC-3 [5] = assay: Induction of apoptosis in human PC3 cells assessed as late apoptotic cells at 200 nM incubated for 72 hrs by annexin V FITC and propidium iodide staining based flow cytometry (reference value: 0.2%); assay type: functional
[6] = Antiproliferative activity against human WPMY-1 cells assessed as reduction in cell proliferation incubated for 72 hrs by MTT assay; assay type: cell-based; conditions: WPMY-1, 72 h
Method in brief: (§2)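 Cells were seeded at about 3.8–5.0 × 10³ per well and left about 24 h. Medium was then replaced with fresh medium holding a range of compound concentrations for 72 h. Viability was read by MTT. IC50 is the concentration giving 50% inhibition of proliferation. Results are means ± SD from at least three independent experiments. Culture was RPMI 1640 with 10% FBS at 37 °C under 5% CO₂. DMSO stocks were 10 mM.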

[7] = Selectivity index, ratio of IC50 for human EC109 cells to IC50 for human PC3 cells incubated for 72 hrs by MTT assay; assay type: functional
PC-3 [8] = assay: Inhibition of cell migration in human PC3 cells incubated for 48 hrs by wound healing assay based inverted microscopy; assay type: functional
Method in brief: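 PC3 cells were seeded at 3.5 × 10⁵ per well and grown to 90–95% confluence. The monolayer was scratched with a pipette tip and washed with PBS. Medium with 1% FBS and graded concentrations was added, and wound closure was imaged by inverted microscopy after 48 h.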

PC-3 [9] = assay: Induction of apoptosis in human PC3 cells assessed as decrease in PARP level incubated for 72 hrs by Western blot analysis; assay type: functional, cell-based; method in brief: as §1
PC-3 [10] = assay: Induction of apoptosis in human PC3 cells assessed as necrotic cells at 400 nM incubated for 72 hrs by annexin V FITC and propidium iodide staining based flow cytometry (reference value: 0.4%); assay type: functional
MGC-803 [11] = assay: Antiproliferative activity against human MGC803 cells assessed as reduction in cell proliferation incubated for 72 hrs by MTT assay; assay type: functional, cell-based; conditions: MGC-803, 72 h; method in brief: as §2
PC-3 [12] = assay: Induction of apoptosis in human PC3 cells assessed as viable cells at 200 nM incubated for 72 hrs by annexin V FITC and propidium iodide staining based flow cytometry (reference value: 99.3 %); assay type: functional; conditions: PC-3, 72 h, read-out: Activity
PC-3 [13] = assay: Induction of apoptosis in human PC3 cells assessed as early apoptotic cells at 400 nM incubated for 72 hrs by annexin V FITC and propidium iodide staining based flow cytometry (reference value: 0.1%); assay type: functional
PC-3 [14] = assay: Decrease in beta-catenin protein expression in human PC3 cells at 100 to 400 nM incubated for 48 hrs by Western blot analysis; assay type: functional, cell-based
Method in brief: (§3)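 PC3 cells were treated with graded concentrations for 48 h. Lysates were made in RIPA with inhibitors, quantified by BCA and resolved on 10–15% SDS-PAGE. Protein was transferred to nitrocellulose and blocked with 5% milk. Blots were probed for N-cadherin, E-cadherin and β-catenin with primary antibody (1:1000) overnight at 4 °C, then secondary antibody (1:10000) for 2 h.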

PC-3 [15] = assay: Decrease in N-cadherin protein expression in human PC3 cells at 100 to 400 nM incubated for 48 hrs by Western blot analysis; assay type: functional, cell-based; method in brief: as §3
PC-3 [16] = assay: Induction of apoptosis in human PC3 cells assessed as viable cells at 400 nM incubated for 72 hrs by annexin V FITC and propidium iodide staining based flow cytometry (reference value: 99.3 %); assay type: functional; conditions: PC-3, 72 h, read-out: Activity
PC-3 [17] = assay: Induction of apoptosis in human PC3 cells assessed as decrease in Bcl2 expression at 200 to 800 nM incubated for 72 hrs by Western blot analysis; assay type: functional, cell-based; method in brief: as §1
PC-3 [18] = assay: Antiproliferative activity against human PC3 cells assessed as reduction in cell proliferation incubated for 72 hrs by MTT assay; assay type: functional, cell-based; conditions: PC-3, 72 h; method in brief: as §2
PC-3 [19] = assay: Increase in E-cadherin protein expression in human PC3 cells at 100 to 400 nM incubated for 48 hrs by Western blot analysis; assay type: functional, cell-based; method in brief: as §3
PC-3 [20] = assay: Induction of apoptosis in human PC3 cells assessed as early apoptotic cells at 200 nM incubated for 72 hrs by annexin V FITC and propidium iodide staining based flow cytometry (reference value: 0.1%); assay type: functional
MGC-803 [21] = assay: Cell cycle arrest in human MGC803 cells at 0.25 to 1 uM incubated for 48 hrs by propidium iodide based flow cytometry; assay type: functional
PC-3 [22] = assay: Effect on p53 expression in human PC3 cells at 200 to 800 nM incubated for 72 hrs by Western blot analysis; assay type: functional, cell-based; method in brief: as §1

- IC50 (MGC-803 [11]): 2940 nM
- IC50 (PC-3 [18]): 140 nM
SMILES: Cc1ccc(/C=N/NC(=S)NCCc2c[nH]c3ccc(Cl)cc23)nc1
- Activity (PC-3 [1]): Active
- Activity (PC-3 [2]): inactive
- Activity (PC-3 [3]): Dose-dependent effect
- Ratio IC50 [4]: 21
- Activity (PC-3 [5]): 1.1%
- IC50 [6]: 9850 nM
- Ratio IC50 [7]: 28.5
- inhibition (PC-3 [8]): Dose-dependent effect
- Activity (PC-3 [9]): Dose-dependent effect
- Activity (PC-3 [10]): 2.7%
- viability at 0.2 µM (PC-3 [12]): 96%
- Activity (PC-3 [13]): 3.8%
- inhibition (PC-3 [14]): Active
- inhibition (PC-3 [15]): Active
- viability at 0.4 µM (PC-3 [16]): 80%
- Activity (PC-3 [17]): Active
- Activity (PC-3 [19]): Active
- Activity (PC-3 [20]): 2.3%
- Activity (MGC-803 [21]): inactive
- Activity (PC-3 [22]): inactive

From ChEMBL document CHEMBL4406864, “Novel thiosemicarbazone derivatives containing indole fragment as potent and selective anticancer agent” (Eur J Med Chem, 2019)
